# Screens (PubChem)
# OXTR agonist = agonists of human oxytocin receptor; activation, % at 3 µM; P30559; actives 0.32% (n = 320,000); CHO-OTR cells, Fluo-8 calcium fluorescence; normalized: DMSO 0%, oxytocin 100%;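 active = activation above the mean of all tested compounds plus 3 SD, cutoff set per screening run, cut at about 20% in these data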;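 also: peak over basal fluorescence ratio from a 100 s FLIPR kinetic read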
# TAAR1 ag = agonists of human TAAR1. CHO RD-HGA16 TAAR1, Fluo-8 calcium fluorescence; vehicle wells 0%, saturating PEA agonist 100%. AID 624467. activation, % at 3 µM. actives 0.99% (n = 360,000);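 active = activation above the mean activation of all test compounds in the run plus 3 SD, cut at about 38% in these data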
# Target sequence (Q96RJ0 whole entry, looked up): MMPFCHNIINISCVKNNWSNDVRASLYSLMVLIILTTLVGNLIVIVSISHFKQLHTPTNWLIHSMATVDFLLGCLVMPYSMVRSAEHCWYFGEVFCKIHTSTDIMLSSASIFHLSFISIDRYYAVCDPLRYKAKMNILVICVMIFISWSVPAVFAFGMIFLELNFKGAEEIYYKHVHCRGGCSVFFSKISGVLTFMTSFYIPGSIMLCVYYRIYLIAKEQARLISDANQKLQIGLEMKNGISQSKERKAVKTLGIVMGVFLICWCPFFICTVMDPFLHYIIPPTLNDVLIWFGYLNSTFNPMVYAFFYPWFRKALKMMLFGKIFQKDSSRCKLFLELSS
#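 Test system: RD-HGA16 (CHO) cells co-expressing Gα16 and hTAAR1 | Doses: Single dose, 3 µM | Schedule: 17-24 h seeding, 75 min 37 °C dye, 30 min RT | Evaluation: % activation from peak over basal fluorescence ratio, DMSO-to-PEA scaled | Technique: Kinetic Fluo-8 calcium fluorescence | Benchmarks: Low control DMSO, high control PEA (EC100)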
# V1aR counter = counter-screen for oxytocin receptor agonists: human V1a receptor agonists. P37288. CHO-V1R cells, Fluo-8 calcium fluorescence, agonist mode; 0% DMSO, 100% 3 nM vasopressin. activation, % at 3 µM. actives 0.25% (n = 320,000). AID 2797;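 active = activation above the mean activation of all tested compounds plus 3 SD, per screening run, cut at about 20% in these data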;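 also: signal is peak over basal fluorescence ratio across a 100 second FLIPR read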
# OXTR potentiate = potentiators of human oxytocin receptor; CHO-OTR cells, Fluo-8 calcium fluorescence, potentiator mode; 0% = oxytocin EC15, 100% = EC100; AID 2445; P30559; activation, % at 3 µM; actives 0.061% (n = 320,000);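 active = activation above that plate's cutoff, the mean activation of tested compounds plus 3 SD, cut at about 6.6% in these data, passing the limit was not always enough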;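 also: 100% uses oxytocin at 75 nM as the full agonist control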
#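 assay system = CHO-OTR cells, human receptor | schedule = compound 6 min at room temperature before oxytocin, 100 s read | detection = Fluo-8 intracellular calcium fluorescence, ex 470-495, em 515-575 nm | evaluation = normalized max/min fluorescence ratio, % activation | control set = EC15 oxytocin alone as 0%, 75 nM oxytocin (EC100) as 100%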
# TAAR1 antag = antagonists of human TAAR1; Q96RJ0; CHO RD-HGA16 TAAR1, Fluo-8 calcium fluorescence, antagonist; actives 1.5% (n = 360,000); inhibition, % at 3 µM;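 active = inhibition above a per-plate cutoff, the mean inhibition of test compounds on that plate plus 3 SD, cut at about 49% in these data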;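 also: 0% = DMSO plus EC80 beta-PEA response and 100% = DMSO alone without agonist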
#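 Test system: CHO RD-HGA16 cells bearing hTAAR1 | Reagent: β-PEA, EC80 | Compound dosing: 3 µM, single point | Schedule: Dye loading 75 min at 37 °C, then 30 min room temperature | Signal: Calcium fluorescence with Fluo-8 | Evaluation: Percent inhibition of PEA-evoked calcium signal, max/basal emission ratio | Control set: DMSO-only wells and EC80 β-PEA-stimulated wells | Repeats: Singlicate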
# * = called active by the depositor; . = no result shown. Only some compounds are listed: those with a hit (about 2.3% of all), similar ones and a draw of the others.
SMILES,OXTR agonist,TAAR1 ag,V1aR counter,OXTR potentiate,TAAR1 antag
O=C(NCc1ccccc1)c1cccc2c1C(=O)c1ccc(/C=C/c3ccccc3)cc1S2(=O)=O,3,14,2,-3,58*
O=C(/C=C/c1ccc(OC(F)F)cc1)Nc1cccc(S(=O)(=O)NC2=NCCCCC2)c1,7,12,10,-10,62*
CCCOCCc1nnc(N)s1,-1,0,0,2,-1
O=C(CSc1nnnn1C1CC2CCC1C2)Nc1ccnc2ccccc12 (stereo not drawn),17,25,11,-18,52*
O=C(NCCc1cccs1)C1CC(c2cccc([N+](=O)[O-])c2)=NO1 (stereo not drawn),1,32,1,-8,49*
CN(C)CC(C(=O)c1ccccc1)c1ccccc1 (stereo not drawn),-2,1,-1,-10,10
O=C(CCc1ccccc1)NC1(Cc2ccccc2)CCN(CCc2cccs2)C1=O (stereo not drawn),-1,23,-1,0,22
O=C(NNC(=S)NC(=O)c1ccccc1)c1cccnc1,-1,2,0,-2,-17
O=C(c1nc2ccc(Cl)cn2c1CN1CCC(CO)CC1)N1CCc2ccccc2C1,0,1,-1,-4,-14
CCOC(=O)c1ccc(NC(=S)NCCc2ccccc2)cc1,9,39*,11,-16,4
Cc1ccc(/C=N/NC(=O)c2nnn(-c3nonc3N)c2C(C)C)s1,2,47*,4,-4,-1
CC(=O)NC(=S)Nc1ccc(NC(=S)NC(=O)c2cccs2)cc1,0,0,1,-1,-16
CCCc1cc(=O)oc2c3c(cc(OCC(=O)NCc4ccccn4)c12)OC(C)(C)CC3,0,2,-1,-5,49*
Cc1c(C(=O)NC(=S)Nc2ccc(NC(=O)c3cccs3)cc2)cccc1[N+](=O)[O-],5,9,4,-18,68*
CCCN(C(=O)c1cn(CCC)c2ccccc12)c1ccc(Oc2cccnc2)cc1,.,-2,.,.,14
CC(C)c1cc(-c2cc(C(=O)NCc3ccccc3)on2)nc(NCC2CC2)n1,31*,68*,35*,-18,77*
CCC(C)c1ccccc1NC(=O)C(C)N(C)Cc1cccc(OC)c1 (stereo not drawn),-3,14,-1,-13,-10
O=C(O)CC/C(=C\c1cccc(NC(=O)c2ccccc2Cl)c1)c1nc2ccccc2s1,1,12,4,-8,50*
COC(=O)C1=CN(c2ccc(C)cc2)C(N)=C(C#N)C1c1ccc(OC)cc1 (stereo not drawn),.,1,.,.,25
O=C(CCN1CCOCC1)c1ccc2c(c1)OCCO2,0,19,2,-2,6
O=S(=O)(c1ccc(NC(=S)NCc2ccc(F)cc2)cc1)N1CCOCC1,9,44*,20,-9,27
CCCCNC(=O)C[C@@H]1C[C@@]2(C(=O)OCC)CCCC=C2N(Cc2ccc(Cl)cc2Cl)C1=O,.,0,.,.,-23
CCN(CC)c1ccc(C(=C2C=CC(=[N+](CC)CC)C=C2)c2ccccc2)cc1,.,29,.,.,105*
COc1ccc(-c2cc(C(=O)NCCc3ccc(S(N)(=O)=O)cc3)c3ccccc3n2)cc1,0,8,1,-6,54*
NNC(=O)c1[nH]c2ccc([N+](=O)[O-])cc2c1-c1ccccc1,4,0,1,-19,-18
CSc1nc(O)c(C(c2cccc([N+](=O)[O-])c2)c2c(O)nc(SC)[nH]c2=O)c(=O)[nH]1,2,0,0,-3,18
